pIC50: −log10 of the molar value. Each block holds one compound with its values, some of them ahead of it. Active and inactive are the calls of the source. The calls are words filed in the database; no cut-off is given here.
Tests used:
U-87 MG [1] = assay: Cell cycle arrest in human U87MG cells assessed as decrease in cell accumulation at G2 phase at 10 uM incubated for 24 hrs by propidium iodide staining based flow cytometry analysis; type: functional; details: U-87MG ATCC
PC-3 [2] = assay: Antiproliferative activity against human PC3 cells assessed as reduction in cell viability at 10 uM incubated for 48 hrs in presence of Zn2+ ion by MTT assay; type: functional, cell-based
How it was run: (§1)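 LN229 and PC3 cells plated, then 24 h later given 10 µM compound with or without 15 µM ZnCl2, CuCl2, FeCl2 or FeCl3 for 48 h. Medium replaced, MTT (12 mM solution) added for 4 h, formazan dissolved in DMSO, absorbance read at 540 nm. Percent viable versus untreated; mean ± SD of three experiments in triplicate.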

PC-3 [3] = assay: Induction of cellular senescence in human PC3 cells assessed as flattened cells at 10 uM incubated for 24 hrs by phase contrast microscopy; type: functional, cell-based
How it was run: (§2)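 LN229 and PC3 cells, 12×10^4 per well in 6-well plates, treated with 10 µM compound for 24 h. Senescence-associated β-gal staining: fixed in 2% formaldehyde/0.2% glutaraldehyde for 10 min at RT, stained with 1 mg/mL X-gal at 37 °C for 24 h without CO2. Blue cells counted in at least 10 fields at 10x and given as percent of total; four independent experiments. Morphology viewed by phase contrast at ×100.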

PC-3 [4] = assay: Antiproliferative activity against human PC3 cells assessed as reduction in cell viability at 10 uM incubated for 48 hrs in presence of Fe2+ ion by MTT assay; type: functional, cell-based; how it was run: as §1
PC-3 [5] = assay: Induction of cell morphological changes in human PC3 cells assessed as cell shrinkage at 10 uM incubated for 24 to 48 hrs by phase contrast microscopy; type: functional, cell-based
How it was run: (§3)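 LN229 and PC3 cells exposed to 10 µM compound for the indicated time-points, then imaged live by phase-contrast microscopy for morphology.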

PC-3 [6] = assay: Induction of cell morphological changes in human PC3 cells assessed as loss of cell adherence at 10 uM incubated for 24 to 48 hrs by phase contrast microscopy; type: functional, cell-based; how it was run: as §3
U-87 MG [7] = assay: Induction of apoptosis in human U87MG cells assessed as increase in caspase-3/7 activation at 10 uM incubated for 48 hrs by luminometric caspase-glo 3/7 assay; type: functional, cell-based; details: U-87MG ATCC
How it was run: (§4)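 Cells in RPMI or DMEM with 10% heat-inactivated FBS and penicillin/streptomycin, 37 °C, 5% CO2, treated with 10 µM compound for 48 h. Caspase-3 and caspase-7 activity read by luminescent Caspase-Glo 3/7 assay, reported as fold induction over untreated cells; mean ± SD of three independent experiments, each in triplicate.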

Homo sapiens [8] = species: Homo sapiens; assay: Induction of apoptosis in human UPN2 cells assessed as increase in caspase-3/7 activation at 10 uM incubated for 48 hrs by luminometric caspase-glo 3/7 assay; type: functional, cell-based; how it was run: as §4
PC-3 [9] = assay: Induction of apoptosis in human PC3 cells at 10 uM incubated for 24 to 48 hrs by annexin V-FITC and propidium iodide staining based flow cytometric analysis; type: functional, cell-based
PC-3 [10] = assay: Cell cycle arrest in human PC3 cells assessed as cell accumulation at G1 phase at 10 uM incubated for 24 hrs by propidium iodide staining based flow cytometry analysis relative to control; type: functional
LN-229 [11] = assay: Induction of cellular senescence in human LN229 cells assessed as cells with irregular shape at 10 uM incubated for 24 hrs by phase contrast microscopy; type: functional, cell-based; how it was run: as §2
Granta-519 [12] = assay: Antiproliferative activity against human GRANTA-519 cells assessed as reduction in cell viability incubated for 48 hrs by cell titer-glo assay; type: functional, cell-based; details: Granta-519, 48 h
How it was run: (§5)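 Dose-response: cells plated, treated 24 h later for 48 h, then ATP measured by CellTiter-Glo luminescence. IC50 given as mean ± SD from three independent experiments, each in triplicate. Fibroblasts came from individuals. Cells were kept in RPMI or DMEM with 10% heat-inactivated FBS and penicillin/streptomycin at 37 °C, 5% CO2.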

PC-3 [13] = assay: Cell cycle arrest in human PC3 cells assessed as cell accumulation at sub-G1 phase at 10 uM incubated for 48 hrs by propidium iodide staining based flow cytometry analysis relative to control; type: functional
LN-229 [14] = assay: Induction of apoptosis in human LN229 cells at 10 uM incubated for 24 to 48 hrs by annexin V-FITC and propidium iodide staining based flow cytometric analysis; type: functional, cell-based
Z-138 = assay: Induction of apoptosis in human Z138 cells assessed as increase in caspase-3/7 activation at 10 uM incubated for 48 hrs by luminometric caspase-glo 3/7 assay; type: functional, cell-based; how it was run: as §4
LN-229 [15] = assay: Induction of cell morphological changes in human LN229 cells assessed as loss of cell adherence at 10 uM incubated for 24 to 48 hrs by phase contrast microscopy; type: functional, cell-based; how it was run: as §3
PC-3 [16] = assay: Cell cycle arrest in human PC3 cells assessed as cell accumulation at G1 phase at 10 uM incubated for 48 hrs by propidium iodide staining based flow cytometry analysis relative to control; type: functional
Granta-519 [17] = assay: Antiproliferative activity against human GRANTA-519 cells assessed as reduction in cell viability at 10 uM incubated for 48 hrs by cell titer-glo assay; type: functional, cell-based
How it was run: (§6)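 Cells plated and treated 24 h later with 10 µM compound for 48 h; viable cells quantified by CellTiter-Glo ATP luminescence. Expressed as percentage of viable cells relative to untreated; mean ± SD of three independent experiments, each in triplicate.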

LN-229 [18] = assay: Induction of cell morphological changes in human LN229 cells assessed as cell shrinkage at 10 uM incubated for 24 to 48 hrs by phase contrast microscopy; type: functional, cell-based; how it was run: as §3
PC-3 [19] = assay: Antiproliferative activity against human PC3 cells assessed as reduction in cell viability incubated for 48 hrs by cell titer-glo assay; type: functional, cell-based; details: PC-3, 48 h; how it was run: as §5
PC-3 [20] = assay: Induction of cellular senescence in human PC3 cells assessed as wider cells at 10 uM incubated for 24 hrs by phase contrast microscopy; type: functional, cell-based; how it was run: as §2
Granta-519 [21] = assay: Induction of apoptosis in human GRANTA-519 cells assessed as increase in caspase-3/7 activation at 10 uM incubated for 48 hrs by luminometric caspase-glo 3/7 assay; type: functional, cell-based; how it was run: as §4
DNA = assay: Induction of DNA damage in human Z138 cells assessed as gammaH2AX phosphorylation at Ser139 residue at 10 uM incubated for 4 hrs by Flow cytometry analysis; type: cell-based
How it was run: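 Z-138 and LN229 cells treated 4 h with 10 µM compound or 1 µM doxorubicin. Fixed in 3.7% formaldehyde on ice, permeabilized with 0.2% Triton X, stained with rabbit anti-pS139 H2A.X (1:400) and Alexa 555 secondary, then analysed by flow cytometry. Fold γH2AX fluorescence versus untreated; mean ± SD of three experiments.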

PC-3 [22] = assay: Induction of apoptosis in human PC3 cells assessed as late apoptotic cells at 10 uM incubated for 72 hrs by annexin V-FITC and propidium iodide staining based flow cytometry analysis (reference value: 0.52 %); type: functional
Jurkat = assay: Antiproliferative activity against human Jurkat cells assessed as reduction in cell viability at 10 uM incubated for 48 hrs by cell titer-glo assay; type: functional, cell-based; how it was run: as §6
Homo sapiens [23] = species: Homo sapiens; assay: Induction of apoptosis in human SP53 cells assessed as increase in caspase-3/7 activation at 10 uM incubated for 48 hrs by luminometric caspase-glo 3/7 assay; type: functional, cell-based; how it was run: as §4
PC-3 [24] = assay: Induction of cellular senescence in human PC3 cells assessed as increase in nuclear size at 10 uM incubated for 24 hrs by phase contrast microscopy; type: functional, cell-based; how it was run: as §2

pIC50 (PC-3 [19]): 4.95
SMILES: CN(CCNCc1ccccn1)CCNCc1ccccn1
Activity (U-87 MG [1]): Active
Activity (PC-3 [2]): inactive
Activity (PC-3 [3]): Active
Activity (PC-3 [4]): Active
Activity (PC-3 [5]): Active
Activity (PC-3 [6]): Active
Activity (U-87 MG [7]): Active
Activity (Homo sapiens [8]): Active
Activity (PC-3 [9]): Active
Activity (PC-3 [10]): 71.1%
Activity (LN-229 [11]): Active
pIC50 (Granta-519 [12]): 5.68
Activity (PC-3 [13]): 19.6%
Activity (LN-229 [14]): Active
Activity (Z-138): Active
Activity (LN-229 [15]): Active
Activity (PC-3 [16]): 57.2%
Activity (Granta-519 [17]): Active
Activity (LN-229 [18]): Active
Activity (PC-3 [20]): Active
Activity (Granta-519 [21]): Active
Activity (DNA): inactive
Activity (PC-3 [22]): 12.63%
Activity (Jurkat): Active
Activity (Homo sapiens [23]): Active
Activity (PC-3 [24]): Active

pIC50 (PC-3 [19]): 4.96
SMILES: c1ccc(CNCCN(CCNCc2ccccn2)Cc2ccc3ccccc3c2)nc1
Activity (U-87 MG [1]): Active
Activity (PC-3 [2]): inactive
Activity (PC-3 [3]): Active
Activity (PC-3 [4]): Active
Activity (PC-3 [5]): Active
Activity (PC-3 [6]): Active
Activity (U-87 MG [7]): Active
Activity (Homo sapiens [8]): Active
Activity (PC-3 [9]): Active
Activity (PC-3 [10]): 73.7%
Activity (LN-229 [11]): Active
pIC50 (Granta-519 [12]): 5.36
Activity (PC-3 [13]): 4.8%
Activity (LN-229 [14]): Active
Activity (Z-138): Active
Activity (LN-229 [15]): Active
Activity (PC-3 [16]): 73.4%
Activity (Granta-519 [17]): Active
Activity (LN-229 [18]): Active
Activity (PC-3 [20]): Active
Activity (Granta-519 [21]): Active
Activity (DNA): inactive
Activity (PC-3 [22]): 11.68%
Activity (Jurkat): Active
Activity (Homo sapiens [23]): Active
Activity (PC-3 [24]): Active
